The source made the active and inactive calls. The calls are words filed in the database; no cut-off is given here.
Legend:
Influenza A virus [1] = assay: Antiviral activity against influenza A virus A/NWS/33 (H1N1) at 100 uM; type: functional, organism-based
Outline: (§1)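 PBS-washed confluent MDCK monolayers were inoculated with virus in serum-free MEM and adsorbed for 45 min at room temperature. They were then cultured in agar medium with drug at 100 µM or 1% DMSO as control. Results are percent of control, mean ± SD of three experiments. Drug stocks were in DMSO, final DMSO <1%.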

Influenza A virus [2] = assay: Inhibition of influenza A virus A/Aichi/2/68 proliferation in MDCK cells at 10 uM relative to control; type: functional; set-up: scale not given: the % may be the effect or the level left
Influenza A virus [3] = assay: Anti-influenza activity against influenza A virus A/Aichi/2/68 in MDCK cells administered at 100 uM within 1 hrs post infection; type: functional, organism-based
Outline: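 MDCK cells were infected with A/Aichi/2/68 (H3N2) under drug-free conditions and then given drug at 100 µM after delays of 0–10 h at 37 °C. The paper describes a one-step growth design at MOI 5 PFU/cell with 1-h drug treatment. Virus yield was measured by plaque titration after 24 h total, as % of 1% DMSO control, mean ± SD of three experiments.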

Influenza A virus [4] = assay: Antiviral activity against influenza virus A virus A/PR/8/34 (H1N1) at 100 uM; type: functional, organism-based; outline: as §1
Influenza A virus [5] = assay: Inhibition of influenza A virus A/Aichi/2/68 virus proliferation in MDCK cells; type: functional, organism-based
Influenza B virus [6] = assay: Antiviral activity against influenza B virus B/Lee at 100 uM; type: functional, organism-based; outline: as §1
Influenza A virus [7] = assay: Antiviral activity against influenza A virus A/USSR/92/77 (H1N1) at 100 uM; type: functional, organism-based; outline: as §1
Influenza B virus [8] = assay: Antiviral activity against influenza B virus B/Singapore/222/79 at 100 uM; type: functional; outline: as §1
MDCK = assay: Cytotoxicity against MDCK cells at 100 uM by MTT assay; type: cell-based, Canis lupus familiaris; conditions: dog
Outline: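 Subconfluent MDCK cells (10⁴ cells/well) were exposed for 24 h to compound at 100 or 200 µM in MEM with 2% FBS; control was 1% DMSO. MTT was then added and OD read at 570 nm. Values are mean ± SD of three measurements.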

| Structure (SMILES) | Activity (Influenza A virus [1]) | Activity (Influenza A virus [2]) [%] | Activity (Influenza A virus [3]) | Activity (Influenza A virus [4]) | Activity (Influenza A virus [5]) | Activity (Influenza B virus [6]) | Activity (Influenza A virus [7]) | Activity (Influenza B virus [8]) | Activity (MDCK) |
| --- | --- | --- | --- | --- | --- | --- | --- | --- | --- |
| N#C[C@]12CCC3(OCCO3)C3=CO[C@H](Cc4cc(OC(F)(F)F)ccc41)[C@@H]32 | Active | 30 | Active | Active | Dose-dependent effect | Active | Active | Active | Not Active |
| CC(C)C(Oc1ccc2c(c1)C[C@H]1OC=C3[C@H]1[C@@]2(C#N)CCCC31OCCO1)(C(C)C)C(C)C | Active | 30 | – | Active | Dose-dependent effect | Active | Active | Active | Not Active |

Source: ChEMBL document CHEMBL1144493, “Synthesis and biological evaluation of dihydrofuran-fused perhydrophenanthrenes as a new anti-influenza agent having novel structural characteristic” (Bioorg Med Chem, 2007)
